ChEMBL document CHEMBL1144433, “1-Amino-1,2,3,4-tetrahydronaphthalene-2-carboxylic acid as a Tic mimetic: application in the synthesis of potent human melanocortin-4 receptor selective agonists” (Bioorg Med Chem Lett, 2005)

Columns and labels:
[1] = biological target: Melanocyte-stimulating hormone receptor (Homo sapiens, UniProt Q01726); test: Concentration required for 50% inhibition by displacement of [125I]NDP-alpha-MSH of human MC1R expressed in CHO cells; type: cell-based
Melanocortin receptor 3 = Melanocortin receptor 3 (Homo sapiens, UniProt P41968); test: Concentration required for 50% inhibition by displacement of [125I]NDP-alpha-MSH of human MC3R expressed in CHO cells; type: cell-based
Melanocortin receptor 3, sequence (P41968 whole entry): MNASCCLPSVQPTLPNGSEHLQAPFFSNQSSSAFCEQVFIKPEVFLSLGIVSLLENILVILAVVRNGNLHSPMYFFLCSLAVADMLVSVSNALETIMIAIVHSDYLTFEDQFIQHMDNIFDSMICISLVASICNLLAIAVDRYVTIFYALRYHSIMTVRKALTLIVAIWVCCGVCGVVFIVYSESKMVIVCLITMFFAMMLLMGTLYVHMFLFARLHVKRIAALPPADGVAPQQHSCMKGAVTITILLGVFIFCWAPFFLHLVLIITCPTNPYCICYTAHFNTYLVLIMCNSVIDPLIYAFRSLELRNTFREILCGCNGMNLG

Melanocortin receptor 4 = Melanocortin receptor 4 (Homo sapiens, UniProt P32245); test: Concentration required for 50% inhibition by displacement of [125I]NDP-alpha-MSH of human MC4R expressed in CHO cells; type: cell-based
Melanocortin receptor 4, sequence (P32245 whole entry): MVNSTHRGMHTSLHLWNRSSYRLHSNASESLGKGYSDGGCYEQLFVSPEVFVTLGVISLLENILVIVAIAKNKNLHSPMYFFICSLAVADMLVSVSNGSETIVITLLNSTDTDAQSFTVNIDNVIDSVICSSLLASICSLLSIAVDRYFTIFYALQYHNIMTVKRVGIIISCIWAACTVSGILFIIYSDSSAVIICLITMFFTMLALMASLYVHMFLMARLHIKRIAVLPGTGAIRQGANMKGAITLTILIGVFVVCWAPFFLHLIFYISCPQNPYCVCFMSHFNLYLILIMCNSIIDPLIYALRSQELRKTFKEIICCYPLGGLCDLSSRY
Procedure, shortened: (§1)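 Competition binding against [125I]-NDP-α-MSH at human melanocortin receptors expressed in CHO cells. Values are means ± standard error from at least three determinations.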

Melanocortin receptor 5 = Melanocortin receptor 5 (Homo sapiens, UniProt P33032); test: Concentration required for 50% inhibition by displacement of [125I]NDP-alpha-MSH of human MC5R expressed in CHO cells; type: cell-based; procedure, shortened: as §1
Melanocortin receptor 5, sequence (P33032 whole entry): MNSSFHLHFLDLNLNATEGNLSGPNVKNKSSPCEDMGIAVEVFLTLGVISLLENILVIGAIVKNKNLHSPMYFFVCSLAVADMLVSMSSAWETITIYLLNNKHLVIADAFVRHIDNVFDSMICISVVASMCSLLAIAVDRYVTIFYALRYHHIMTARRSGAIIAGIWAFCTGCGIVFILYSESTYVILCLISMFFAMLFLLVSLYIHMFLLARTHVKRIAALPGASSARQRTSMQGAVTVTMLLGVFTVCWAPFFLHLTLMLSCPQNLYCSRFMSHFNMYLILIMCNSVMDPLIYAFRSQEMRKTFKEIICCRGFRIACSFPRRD

[2] = Pharmacokinetic parameter F studied in dog; type: ADME, organism-based, Canis lupus familiaris; conditions: in vivo
Procedure, shortened: (§2)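 Beagle dogs were dosed with a solution in EtOH/PEG/water (1:4:5), 0.5 mg iv and 2.0 mg/kg po. F, clearance, Vdss, t1/2 and tmax were derived from these doses.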

[3] = Pharmacokinetic parameter F studied in rat; type: ADME, organism-based; conditions: in vivo
Procedure, shortened: (§3)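 Sprague–Dawley rats were dosed with a EtOH/PEG/water (1:4:5) solution, 1 mg/kg iv and 4 mg/kg po. F, clearance, Vdss and t1/2 were derived from these doses.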

[4] = Pharmacokinetic parameter hal life studied in dog; type: ADME, organism-based, Canis lupus familiaris; conditions: in vivo; procedure, shortened: as §2
[5] = Pharmacokinetic parameter hal life studied in rat; type: ADME, organism-based; conditions: in vivo; procedure, shortened: as §3
[6] = Pharmacokinetic parameter Cl(clearance) studied in dog; type: ADME, organism-based, Canis lupus familiaris; conditions: in vivo; procedure, shortened: as §2
[7] = Pharmacokinetic parameter Cl(clearance) studied in rat; type: ADME, organism-based; conditions: in vivo; procedure, shortened: as §3
[8] = Pharmacokinetic parameter Vdss studied in dog; type: ADME, organism-based, Canis lupus familiaris; conditions: in vivo, read-out: Vdss; procedure, shortened: as §2
[9] = Pharmacokinetic parameter Vdss studied in rat; type: ADME, organism-based; conditions: in vivo, read-out: Vdss; procedure, shortened: as §3
[10] = Pharmacokinetic parameter max half life studied in dog; type: ADME, organism-based, Canis lupus familiaris; conditions: in vivo; procedure, shortened: as §2

Melanocyte-stimulating hormone receptor, sequence (Q01726 whole entry): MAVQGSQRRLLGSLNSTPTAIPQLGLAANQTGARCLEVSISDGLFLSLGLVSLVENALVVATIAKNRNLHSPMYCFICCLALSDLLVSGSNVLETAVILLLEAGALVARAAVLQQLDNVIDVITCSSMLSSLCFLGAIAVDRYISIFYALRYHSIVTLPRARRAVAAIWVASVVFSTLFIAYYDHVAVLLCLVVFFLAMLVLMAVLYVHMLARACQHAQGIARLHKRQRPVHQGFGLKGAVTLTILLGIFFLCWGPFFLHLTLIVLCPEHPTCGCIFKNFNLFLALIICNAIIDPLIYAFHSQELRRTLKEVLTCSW

Structure (SMILES) | IC50 [1] [nM] | IC50 (Melanocortin receptor 3) [nM] | IC50 (Melanocortin receptor 4) [nM] | IC50 (Melanocortin receptor 5) [nM] | bioavailability [2] [%] | bioavailability [3] [%] | half-life [4] [h] | half-life [5] [h] | clearance [6] [mL/min/kg] | clearance [7] [mL/min/kg] | Vd [8] [L/kg] | Vd [9] [L/kg] | Tmax [10] [h]
CC(C)(C)NC(=O)C1(C2CCCCC2)CCN(C(=O)[C@@H](Cc2ccc(Cl)cc2)NC(=O)C2Cc3ccccc3C2N)CC1 (some centres undefined) | 1400 | 83 | 1.9 | 34 | – | – | – | – | – | – | – | – | –
CC(C)(C)NC(=O)C1(C2CCCCC2)CCN(C(=O)[C@@H](Cc2ccc(Cl)cc2)NC(=O)C2CCCc3ccccc3C2N)CC1 (some centres undefined) | 220 | 97 | 1.1 | 54 | – | – | – | – | – | – | – | – | –
CC(C)(C)NC(=O)C1(C2CCCCC2)CCN(C(=O)[C@@H](Cc2ccc(Cl)cc2)NC(=O)[C@@H]2CCc3ccccc3[C@@H]2N)CC1 | 980 | 32 | 0.77 | 24 | – | – | – | – | – | – | – | – | –
CC(C)(C)NC(=O)C1(C2CCCCC2)CCN(C(=O)[C@@H](Cc2ccc(Cl)cc2)NC(=O)[C@H]2CCc3ccccc3[C@@]2(C)N)CC1 | 620 | 170 | 1.1 | 31 | – | – | – | – | – | – | – | – | –
CC(C)(C)NC(=O)C1(C2CCCCC2)CCN(C(=O)[C@@H](Cc2ccc(Cl)cc2)NC(=O)[C@H]2CCc3ccccc3[C@H]2N)CC1 | 530 | 120 | 0.37 | 64 | 42 | 11 | 3.4 | 2 | 11 | 35 | 2.9 | 3.9 | 2
